# High-throughput results deposited in PubChem BioAssay by Sanford-Burnham Center for Chemical Genomics.
# In the library only some 1.5% were active in any assay of this set; here they are far more common.
# APJ agonist: agonists of human APJ apelin receptor. activation, % at 20 µM. CHO-K1 APJ PathHunter beta-arrestin, luminescence; 0% DMSO wells, 100% apelin. hit rate 0.11% among 330,000. P35414;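 active = activation more than six SD over the plate average, tested at 20 µM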;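 note: 0% = DMSO alone and 100% = apelin-13 at 10 nM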
# Target sequence (P35414 whole entry, looked up): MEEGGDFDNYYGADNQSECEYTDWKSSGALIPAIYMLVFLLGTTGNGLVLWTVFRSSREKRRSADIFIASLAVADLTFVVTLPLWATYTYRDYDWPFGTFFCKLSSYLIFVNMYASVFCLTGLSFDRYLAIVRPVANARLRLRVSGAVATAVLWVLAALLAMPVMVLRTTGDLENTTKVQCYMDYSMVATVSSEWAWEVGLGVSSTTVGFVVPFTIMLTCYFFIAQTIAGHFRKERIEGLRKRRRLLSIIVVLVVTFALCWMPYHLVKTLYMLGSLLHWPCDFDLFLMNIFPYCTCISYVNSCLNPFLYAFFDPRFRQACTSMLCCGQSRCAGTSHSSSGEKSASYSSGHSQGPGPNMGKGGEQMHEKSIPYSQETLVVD
#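 Assay system: CHO-K1 cells stably expressing ProLink-tagged human APJ and arrestin–beta-gal acceptor. Compound dosing: 20 µM single point, 1% DMSO. Times: 16-18 h seeding, 90 min dark compound exposure, 60 min detection. Detection: beta-gal luminescence. Evaluation: APJ–arrestin association signal. Controls: negative DMSO alone, positive Apelin-13 at 10 nM.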
# CXCR6 inh: CXCR6 (human) receptor inhibition; AID 602244; hit rate 0.36% among 360,000; CHO-K1 PathHunter CXCR6 beta-arrestin, luminescence; inhibition, % at 20 µM; O00574; in the data active = inhibition above about 34%, passing the limit was not always enough;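 note: antagonist mode with CXCL16 agonist at 10 nM final; 0% = 10 nM CXCL16 with DMSO and 100% = unstimulated wells without agonist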
# APJ antagonist: antagonists of human APJ apelin receptor; hit rate 0.32% among 330,000; CHO-K1 APJ beta-arrestin complementation, luminescence; inhibition, % at 20 µM; AID 2521;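 active = inhibition above about 40% at 20 µM, limit read from the data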;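 note: cells challenged with 10 nM apelin-13 agonist together with compound; plate controls were apelin-13 plus DMSO wells for no effect and DMSO wells lacking apelin-13 for full effect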
# CCR6 antagonist: CCR6 (human) receptor antagonism; hit rate 0.49% among 340,000; P51684; inhibition, % at 20 µM; CHO-K1 CCR6 PathHunter beta-arrestin, luminescence, CCL20-stimulated;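 active = compounds whose inhibition of the agonist-driven luminescence signal at 20 µM reaches about 50%, limit read from the data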;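 note: cells stimulated with CCL20 at 14 nM final; plate controls were DMSO with CCL20 for no effect and DMSO without agonist for full effect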
# EBI2 block: blocks human EBI2 receptor beta-arrestin signaling. inhibition, % at 5 µM. hit rate 0.81% among 360,000. EBI2 beta-arrestin recruitment, luminescence, 7a,25-OHC stimulated. P32249; in the data active = inhibition above about 38%;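 note: enzyme fragment complementation signal reports receptor beta-arrestin coupling in cells; 0% = agonist plus DMSO wells and 100% = wells without agonist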
# EBI2 antag conf: EBI2 (human) antagonism, single concentration confirmation. inhibition, % at 5 µM. EBI2 beta-arrestin luminescence, 7a,25-OHC antagonism. shares compounds with EBI2 block. hit rate 29% among 2,400;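 active = inhibition of at least 50%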
# EBI2 agonist: EBI2 agonism counter-screen; EBI2-expressing cells, agonist mode, luminescence, 60 min; 0% vehicle, 100% 7α,25-dihydroxycholesterol control; activation, % at 5 µM; 2,400 tested, under 10 active; AID 652000; shares compounds with EBI2 block;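 active = activation of at least 50%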
# bGal cs: counter-screen for EBI2 antagonists: E. coli beta-galactosidase inhibition | inhibition, % at 5 µM | hit rate 1% among 2,400 | shares compounds with EBI2 block | purified beta-galactosidase, luminescent Galacton Star, 15 min;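 active = replicate-average signal at least 3 plate SD below neutral wells, shown as high inhibition, flagging enzyme-inhibiting false positives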;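 note: 0% = DMSO wells with enzyme and 100% = wells lacking enzyme; higher means stronger loss of beta-gal luminescence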
# Active calls of the source: *; nt = no result given.
SMILES,APJ agonist,CXCR6 inh,APJ antagonist,CCR6 antagonist,EBI2 block,EBI2 antag conf,EBI2 agonist,bGal cs
COC(=O)c1[nH]c2cc(OC)ccc2c1NC(=O)CN1CCN(c2cccc(C)c2)C(C)C1 (stereo not drawn),-7,7,-10,10,73*,70*,-1,-7
COc1ccccc1N1CCN(C(=O)c2cc3cc(F)ccc3[nH]2)CC1,-2,-6,11,0,87*,58*,2,4
Cc1ccc(/C=C/C(=O)N2CCN(S(=O)(=O)c3c(C)c(C)cc(C)c3C)CC2)o1,-4,9,5,5,50*,32,1,3
COc1cc(/C=C/C(=O)c2ccc(NS(=O)(=O)c3ccc(C)cc3)cc2)cc(OC)c1O,nt,4,nt,27,27,nt,nt,nt
CSC(=Nc1ccccc1)C(C#N)c1nc2ccccc2[nH]1 (stereo not drawn),-3,8,11,36,57*,47,-2,-11
COc1cc(CN(C)C)cc(C=O)c1O,12,1,-31,-11,9,nt,nt,nt
COc1ccc(OCC(=O)N2CCN(C(=O)Cc3ccccc3)CC2)cc1,-2,1,5,9,76*,49,1,5
O=C(O)C=C1C2CC3CC(C2)CC1C3,-1,0,10,-10,0,nt,nt,nt
Cc1nc(N2CCN(Cc3ccc4c(c3)OCO4)CC2)c2cc(-c3ccccc3)sc2n1,-4,12,-11,14,38*,13,1,5
O=C(c1ccc2ncsc2c1)N1CCN(c2ccccc2Cl)CC1,-1,0,-2,-3,74*,54*,1,1
CN1CCN(C(=O)/C=C/c2ccccc2)CC1,0,4,12,-1,45*,10,-1,-6
COc1ccccc1C(NC(=O)C1CCN(CCOc2ccc3ccccc3c2)CC1)c1ccccn1 (stereo not drawn),nt,16,nt,nt,45*,18,0,8
CCN1C(=O)/C(=C2/C=Cc3ccccc3N2CC)SC1=S,-6,21,16,33,5,nt,nt,nt
CC(C)c1ccc(C2CC(c3ccc(Br)cc3)=NN2C(N)=S)cc1 (stereo not drawn),0,17,4,25,72*,60*,-2,-11
O=S(=O)(c1ccc(Cl)cc1)N1CCN(c2ncnc3sccc23)CC1,2,-15,-17,14,-16,nt,nt,nt
CCOc1ccc2nc(NC(=O)Nc3ccccc3)sc2c1,6,-3,-3,1,16,nt,nt,nt
COC(=O)C[C@@H]1C[C@@H]2c3cc(NS(=O)(=O)c4ccccc4)ccc3O[C@@H]2[C@@H](CO)O1,nt,-1,nt,nt,0,nt,nt,nt
COc1ccccc1C(=O)N1CCN(C(=O)c2oc3ccc(C)cc3c2C)CC1,0,4,-21,15,65*,40,0,6
Cc1cc(C)nc(SC2=CS(=O)(=O)c3ccccc32)n1,-4,9,-11,13,-54,nt,nt,nt
CCCCCCSc1ccc(-c2nc3ccc(C)cn3c2NCc2ccccc2)cc1OC,-9,20,-3,43,72*,44,1,2
CC(=O)N1N=C(c2ccc(Br)cc2)CC1c1ccc(Br)cc1 (stereo not drawn),nt,6,nt,nt,8,nt,nt,nt
Nc1cc(S(=O)(=O)O)cc2ccc(S(=O)(=O)O)cc12,nt,-12,nt,-2,-33,nt,nt,nt
CCCCN(C(=O)c1cc2c(s1)CCCC2)c1c(N)n(CCC)c(=O)[nH]c1=O,-2,-3,-6,7,-10,nt,nt,nt
CC1CCCCN1C(=O)c1ccc(C(=O)Nc2ccc(F)cc2)cc1 (stereo not drawn),9,-3,7,9,52*,22,-1,-12
CC1CCN(C(=O)c2cc3c(ccc4ccccc43)o2)CC1,-6,5,-20,31,82*,62*,0,-5
SMILES,APJ agonist,CXCR6 inh,APJ antagonist,CCR6 antagonist,EBI2 block,EBI2 antag conf,EBI2 agonist,bGal cs
COc1cccc(C(=O)N2CCN(C(=O)COc3ccc4ccccc4c3)CC2)c1,-4,1,-7,-3,95*,78*,1,8
COc1ccc2cc(C(=O)N3CCN(c4cccc(C)c4C)CC3)[nH]c2c1,-1,6,6,9,85*,57*,-1,-15
COc1cc2nc(SCc3c(C)noc3C)n(CCC3=CCCCC3)c(=O)c2cc1OC,9,27,7,22,46*,15,-1,-6
CCOc1ccc(NC(=S)Nc2ccc(OC)cc2)cc1,-2,3,-7,-3,75*,63*,-1,-15
FC(F)(F)c1ccc(Oc2ccc3cc(Br)ccc3c2)nc1,-1,-10,2,7,84*,48,1,7
COc1ccc(C(=O)C2CCN(C(=S)NCC3CCCO3)CC2)cc1 (stereo not drawn),-1,-7,5,7,61*,26,1,5
O=[N+]([O-])c1ccc(C=Nc2ccccc2)cc1,nt,-18,nt,nt,-1,nt,nt,nt
Cn1nnnc1SCC(=O)N1c2ccccc2Sc2ccccc21,-3,1,23,2,-9,nt,nt,nt
O=C(C=Cc1ccccc1)N1CCCCC1,nt,-3,nt,0,21,nt,nt,nt
O=C(CN1C(=O)C2CC=CCC2C1=O)Nc1cc(C(F)(F)F)ccc1N1CCCC1 (stereo not drawn),-3,4,27,13,46*,20,0,5
CCCCC1(CO)C(=O)N(c2ccccc2)N(c2ccccc2)C1=O,-5,7,-5,7,-2,nt,nt,nt
O=C(c1ccco1)N1CCN(S(=O)(=O)/C=C/c2ccccc2)CC1,-3,-9,6,-10,7,nt,nt,nt
Cc1ccc(C)c(N2CCN(C(=O)c3ccc4nsnc4c3)CC2)c1,-4,7,-8,11,47*,13,0,-4
O=C(COc1ccc2ccc(=O)oc2c1)NC1CCCC1,-1,0,9,-5,9,nt,nt,nt
CCCCCCCCCCCCCCCC(=O)NCCc1c[nH]c2ccccc12,-1,-1,-73,10,17,nt,nt,nt
CCN(CC)c1ncnc2c1ncn2[C@H]1CN(Cc2ccc(-c3ccccc3)cc2)C[C@@H](CO)O1,nt,-5,nt,nt,17,nt,nt,nt
CCOC(=O)C1(CCCc2ccccc2)CCN(C(=O)CCc2cnccn2)CC1,-1,0,-7,15,-6,nt,nt,nt
COC(=O)c1[nH]c2cc(C)ccc2c1NC(=O)CN1CCOCC1,2,0,13,9,-5,nt,nt,nt
